In ChEMBL document CHEMBL4229344 (Eur J Med Chem, 2018):

What was measured:
[1] = test system: EOL1; assay: Antitumor activity against human EOL-1 cells engrafted in ip dosed NOD-SCID mouse assessed as reduction of cell density in bone marrow administered 3 weeks post cell inoculation by FACS analysis; type: functional, organism-based
How it was run: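 Daily i.p. dosing started 3 weeks after inoculation at 7.5, 15 or 30 mg/kg/day. Mice monitored daily and euthanized when moribund or at hind-limb paralysis. Bone marrow cells, after red-cell lysis, stained with PE anti-HLA-ABC and counted by flow cytometry.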

[2] = molecular target: Activin receptor type-1 (Homo sapiens) (UniProt Q04771); assay: Binding affinity to wild-type human ACVR1 (C188 to C509 residues) expressed in bacterial expression system assessed as residual binding level at 1 uM by Kinomescan method relative to control
How it was run: (§1)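 Single-concentration (1 μM) competition-binding screen run by KINOMEscan against a panel of 468 purified kinases and mutants. The read-out is the relative binding activity of the test compound to each kinase.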

[3] = molecular target: Receptor-interacting serine/threonine-protein kinase 4 (Homo sapiens) (UniProt P57078); assay: Binding affinity to wild-type human partial length RIPK4 (M1 to V303 residues) expressed in mammalian expression system assessed as residual binding level at 1 uM by Kinomescan method relative to control
[4] = molecular target: Mitogen-activated protein kinase kinase kinase kinase 5 (Homo sapiens) (UniProt Q9Y4K4); assay: Binding affinity to wild-type human partial length MAP4K5 (M1 to P297 residues) expressed in bacterial expression system assessed as residual binding level at 1 uM by Kinomescan method relative to control
Sequence of Mitogen-activated protein kinase kinase kinase kinase 5 (Homo sapiens) (Q9Y4K4 whole entry, looked up, the tested form may be a part): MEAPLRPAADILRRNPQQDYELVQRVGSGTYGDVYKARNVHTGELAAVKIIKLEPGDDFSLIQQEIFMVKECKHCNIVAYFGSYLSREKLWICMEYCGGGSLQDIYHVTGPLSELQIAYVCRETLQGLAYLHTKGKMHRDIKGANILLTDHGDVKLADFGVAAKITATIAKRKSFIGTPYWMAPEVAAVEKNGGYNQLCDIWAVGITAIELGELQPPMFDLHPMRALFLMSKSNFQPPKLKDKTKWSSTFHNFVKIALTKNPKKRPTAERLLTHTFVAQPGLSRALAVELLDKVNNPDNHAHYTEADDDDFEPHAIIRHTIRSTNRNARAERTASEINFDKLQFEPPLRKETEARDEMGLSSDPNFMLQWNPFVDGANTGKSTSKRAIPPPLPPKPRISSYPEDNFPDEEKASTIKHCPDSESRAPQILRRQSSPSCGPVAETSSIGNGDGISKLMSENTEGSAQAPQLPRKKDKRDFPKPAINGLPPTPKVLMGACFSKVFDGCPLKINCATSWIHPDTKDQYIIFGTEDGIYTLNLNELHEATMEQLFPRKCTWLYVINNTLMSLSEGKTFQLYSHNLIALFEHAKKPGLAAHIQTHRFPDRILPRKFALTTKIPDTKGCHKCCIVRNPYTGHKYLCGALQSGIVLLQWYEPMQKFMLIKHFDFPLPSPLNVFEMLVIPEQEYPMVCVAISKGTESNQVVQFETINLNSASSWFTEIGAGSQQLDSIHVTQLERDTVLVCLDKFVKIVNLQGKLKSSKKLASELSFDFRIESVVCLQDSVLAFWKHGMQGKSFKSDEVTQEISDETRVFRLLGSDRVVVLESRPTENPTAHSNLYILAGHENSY

[5] = molecular target: Ribosomal protein S6 kinase alpha-1 (Homo sapiens) (UniProt Q15418); assay: Binding affinity to wild-type human partial length C-terminal RSK1 kinase domain 2 (P360 to L681 residues) expressed in bacterial expression system assessed as residual binding level at 1 uM by Kinomescan method relative to control
[6] = molecular target: Serine/threonine-protein kinase TAO3 (Homo sapiens) (UniProt Q9H2K8); assay: Binding affinity to wild-type human partial length TAOK3 (M1 to T316 residues) expressed in mammalian expression system assessed as residual binding level at 1 uM by Kinomescan method relative to control
[7] = molecular target: Ribosomal protein S6 kinase alpha-3 (Homo sapiens) (UniProt P51812); assay: Binding affinity to wild-type human partial length N-terminal RSK2 kinase domain 1 (M1 to D394 residues) expressed in mammalian expression system assessed as residual binding level at 1 uM by Kinomescan method relative to control
Sequence of Ribosomal protein S6 kinase alpha-3 (Homo sapiens) (P51812 whole entry, the tested form may be a part): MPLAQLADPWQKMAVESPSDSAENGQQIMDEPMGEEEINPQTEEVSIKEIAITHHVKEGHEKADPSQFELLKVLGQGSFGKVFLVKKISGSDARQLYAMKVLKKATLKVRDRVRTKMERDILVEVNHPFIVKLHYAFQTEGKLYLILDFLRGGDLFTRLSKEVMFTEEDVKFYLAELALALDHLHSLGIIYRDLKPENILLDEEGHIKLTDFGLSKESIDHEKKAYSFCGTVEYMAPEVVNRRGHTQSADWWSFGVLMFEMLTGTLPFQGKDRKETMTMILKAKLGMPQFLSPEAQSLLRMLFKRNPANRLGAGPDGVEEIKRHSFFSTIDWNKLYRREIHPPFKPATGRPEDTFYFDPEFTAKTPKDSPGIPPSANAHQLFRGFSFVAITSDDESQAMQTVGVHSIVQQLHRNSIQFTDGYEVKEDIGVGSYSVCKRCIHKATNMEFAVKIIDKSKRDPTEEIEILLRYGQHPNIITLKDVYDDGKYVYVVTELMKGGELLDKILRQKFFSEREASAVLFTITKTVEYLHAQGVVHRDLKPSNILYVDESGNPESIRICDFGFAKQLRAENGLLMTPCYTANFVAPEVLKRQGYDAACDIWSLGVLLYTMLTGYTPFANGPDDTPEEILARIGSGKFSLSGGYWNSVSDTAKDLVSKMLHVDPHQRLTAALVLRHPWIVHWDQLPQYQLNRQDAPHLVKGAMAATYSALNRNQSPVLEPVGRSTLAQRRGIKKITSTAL

[8] = test system: Tyrosine-protein kinase ABL1 (Homo sapiens), P00519 [F317L]; assay: Binding affinity to human phosphorylated ABL1 F317L mutant (S229 to K512 residues) expressed in mammalian expression system assessed as residual binding level at 1 uM by Kinomescan method relative to control; how it was run: as §1
[9] = molecular target: G protein-coupled receptor kinase 4 (Homo sapiens) (UniProt P32298); assay: Binding affinity to wild-type human full length GRK4 (M1 to C578 residues) expressed in bacterial expression system assessed as residual binding level at 1 uM by Kinomescan method relative to control; how it was run: as §1
Sequence of G protein-coupled receptor kinase 4 (Homo sapiens) (P32298 whole entry, looked up, the tested form may be a part): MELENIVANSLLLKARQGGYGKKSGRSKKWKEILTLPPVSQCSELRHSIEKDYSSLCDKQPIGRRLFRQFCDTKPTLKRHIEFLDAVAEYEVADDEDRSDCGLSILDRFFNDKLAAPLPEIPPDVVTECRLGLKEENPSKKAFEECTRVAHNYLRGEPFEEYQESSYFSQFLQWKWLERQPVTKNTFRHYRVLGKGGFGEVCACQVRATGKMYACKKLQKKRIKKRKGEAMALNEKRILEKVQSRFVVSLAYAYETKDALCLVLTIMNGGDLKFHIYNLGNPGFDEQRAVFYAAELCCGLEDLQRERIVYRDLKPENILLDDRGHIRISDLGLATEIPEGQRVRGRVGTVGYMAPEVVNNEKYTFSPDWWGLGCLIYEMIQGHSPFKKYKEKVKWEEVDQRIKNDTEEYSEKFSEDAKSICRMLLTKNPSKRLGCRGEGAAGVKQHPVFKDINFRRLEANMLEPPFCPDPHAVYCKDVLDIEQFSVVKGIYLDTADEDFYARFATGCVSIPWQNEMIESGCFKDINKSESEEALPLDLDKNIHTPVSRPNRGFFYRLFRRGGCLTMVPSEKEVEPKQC

[10] = molecular target: Rhodopsin kinase GRK1 (Homo sapiens) (UniProt Q15835); assay: Binding affinity to wild-type human full length GRK1 (M1 to S563 residues) expressed in mammalian expression system assessed as residual binding level at 1 uM by Kinomescan method relative to control; how it was run: as §1
[11] = AUC (0 to infinity) in Sprague-Dawley rat at 1 mg/kg, iv; type: ADME, organism-based; parameters: dose 1 mg/kg, time infinity, route intravenous; details: in vivo
How it was run: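 Male Sprague-Dawley rats (6–8 weeks) fasted overnight, dosed IV or orally; compound dissolved in 5% DMSO/40% PEG400/55% saline (dosing solution 1 mg/mL). Blood (~0.2 mL) from jugular vein into heparin; IV sampling 1 min–8 h, oral 5 min–24 h. Plasma separated by centrifugation at 2–8 °C, stored at −80 °C until analysis.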

[12] = molecular target: Macrophage colony-stimulating factor 1 receptor (Homo sapiens) (UniProt P07333); assay: Binding affinity to wild-type human partial length autoinhibited CSF1R (Y538 to S939 residues) expressed in mammalian expression system assessed as residual binding level at 1 uM by Kinomescan method relative to control
[13] = test system: Receptor-type tyrosine-protein kinase FLT3 (Homo sapiens), P36888 [UNDEFINED MUTATION]; assay: Binding affinity to human partial length FLT3 ITD mutant expressed in bacterial expression system assessed as residual binding level at 1 uM by Kinomescan method relative to control
Sequence of Receptor-type tyrosine-protein kinase FLT3 (Homo sapiens), P36888 [UNDEFINED MUTATION] (P36888 whole entry, looked up, stated change not applied): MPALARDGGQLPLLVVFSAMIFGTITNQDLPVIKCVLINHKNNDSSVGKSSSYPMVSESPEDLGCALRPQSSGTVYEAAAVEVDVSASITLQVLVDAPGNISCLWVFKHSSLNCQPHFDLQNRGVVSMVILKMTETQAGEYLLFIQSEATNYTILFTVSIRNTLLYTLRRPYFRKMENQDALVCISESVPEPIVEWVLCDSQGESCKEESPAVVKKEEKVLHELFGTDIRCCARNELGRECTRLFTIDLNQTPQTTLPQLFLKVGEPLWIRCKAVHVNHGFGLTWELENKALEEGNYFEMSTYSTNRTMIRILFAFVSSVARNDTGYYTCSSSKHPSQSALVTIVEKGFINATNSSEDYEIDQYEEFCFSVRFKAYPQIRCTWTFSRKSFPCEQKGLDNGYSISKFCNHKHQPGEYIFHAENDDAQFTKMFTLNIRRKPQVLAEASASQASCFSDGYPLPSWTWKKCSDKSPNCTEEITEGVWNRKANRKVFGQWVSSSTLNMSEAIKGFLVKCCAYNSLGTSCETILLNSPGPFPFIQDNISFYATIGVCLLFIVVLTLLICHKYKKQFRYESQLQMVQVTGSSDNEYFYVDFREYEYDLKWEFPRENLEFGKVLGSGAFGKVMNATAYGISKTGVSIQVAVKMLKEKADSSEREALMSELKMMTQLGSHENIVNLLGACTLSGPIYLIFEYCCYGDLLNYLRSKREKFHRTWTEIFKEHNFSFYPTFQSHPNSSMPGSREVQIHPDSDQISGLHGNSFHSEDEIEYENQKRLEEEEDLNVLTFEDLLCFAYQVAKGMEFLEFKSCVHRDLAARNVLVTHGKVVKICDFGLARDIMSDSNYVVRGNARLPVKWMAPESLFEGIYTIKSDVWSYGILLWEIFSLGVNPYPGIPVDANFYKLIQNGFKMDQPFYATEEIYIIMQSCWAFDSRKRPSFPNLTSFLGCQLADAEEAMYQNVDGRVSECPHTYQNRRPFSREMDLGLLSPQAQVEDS
How it was run: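 Kinome-wide single-concentration binding screen (KINOMEscan) at 1 μM against a panel of 468 purified kinases and mutants. Read-out is relative binding of each kinase compared with control. Selectivity across the panel was summarised as an S(10) score.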

[14] = molecular target: Phosphatidylinositol 4,5-bisphosphate 3-kinase catalytic subunit gamma isoform (Homo sapiens) (UniProt P48736); assay: Binding affinity to wild-type human partial length PIK3CG (S144 to A1102 residues) expressed in mammalian expression system assessed as residual binding level at 1 uM by Kinomescan method relative to control
Sequence of Phosphatidylinositol 4,5-bisphosphate 3-kinase catalytic subunit gamma isoform (Homo sapiens) (P48736 whole entry, looked up, the tested form may be a part, canonical isoform): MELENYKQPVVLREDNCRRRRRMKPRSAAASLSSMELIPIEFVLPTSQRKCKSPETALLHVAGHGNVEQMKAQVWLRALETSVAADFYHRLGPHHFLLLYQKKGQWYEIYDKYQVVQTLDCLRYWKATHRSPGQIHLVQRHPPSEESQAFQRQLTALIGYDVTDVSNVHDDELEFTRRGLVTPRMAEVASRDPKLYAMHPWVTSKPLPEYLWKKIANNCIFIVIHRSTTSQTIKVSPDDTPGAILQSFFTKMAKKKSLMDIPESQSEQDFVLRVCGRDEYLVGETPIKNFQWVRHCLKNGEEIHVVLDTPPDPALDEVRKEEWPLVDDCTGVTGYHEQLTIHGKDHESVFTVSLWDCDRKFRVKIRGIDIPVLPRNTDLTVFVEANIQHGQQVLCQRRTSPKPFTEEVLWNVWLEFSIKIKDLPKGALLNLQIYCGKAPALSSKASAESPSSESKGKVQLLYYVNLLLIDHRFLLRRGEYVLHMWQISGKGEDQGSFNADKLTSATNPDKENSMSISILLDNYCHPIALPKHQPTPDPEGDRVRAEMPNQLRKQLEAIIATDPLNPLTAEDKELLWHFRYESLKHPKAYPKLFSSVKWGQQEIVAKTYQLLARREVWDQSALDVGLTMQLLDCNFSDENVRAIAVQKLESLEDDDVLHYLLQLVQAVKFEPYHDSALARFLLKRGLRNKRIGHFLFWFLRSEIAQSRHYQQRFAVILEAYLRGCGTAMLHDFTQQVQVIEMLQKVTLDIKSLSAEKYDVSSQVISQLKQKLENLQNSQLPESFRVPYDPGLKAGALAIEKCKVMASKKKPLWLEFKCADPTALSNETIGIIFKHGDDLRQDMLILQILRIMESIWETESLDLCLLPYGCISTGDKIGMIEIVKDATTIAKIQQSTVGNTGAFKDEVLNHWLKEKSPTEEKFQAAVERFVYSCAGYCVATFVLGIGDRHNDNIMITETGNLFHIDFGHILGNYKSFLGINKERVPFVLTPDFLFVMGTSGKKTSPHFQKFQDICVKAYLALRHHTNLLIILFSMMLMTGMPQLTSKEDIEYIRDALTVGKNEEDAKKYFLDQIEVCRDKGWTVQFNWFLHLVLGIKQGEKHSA

[15] = molecular target: Membrane-associated tyrosine- and threonine-specific cdc2-inhibitory kinase (Homo sapiens) (UniProt Q99640); assay: Binding affinity to wild-type human partial length PKMYT1 (A88 to G366 residues) expressed in bacterial expression system assessed as residual binding level at 1 uM by Kinomescan method relative to control
Sequence of Membrane-associated tyrosine- and threonine-specific cdc2-inhibitory kinase (Homo sapiens) (Q99640 whole entry, the tested form may be a part): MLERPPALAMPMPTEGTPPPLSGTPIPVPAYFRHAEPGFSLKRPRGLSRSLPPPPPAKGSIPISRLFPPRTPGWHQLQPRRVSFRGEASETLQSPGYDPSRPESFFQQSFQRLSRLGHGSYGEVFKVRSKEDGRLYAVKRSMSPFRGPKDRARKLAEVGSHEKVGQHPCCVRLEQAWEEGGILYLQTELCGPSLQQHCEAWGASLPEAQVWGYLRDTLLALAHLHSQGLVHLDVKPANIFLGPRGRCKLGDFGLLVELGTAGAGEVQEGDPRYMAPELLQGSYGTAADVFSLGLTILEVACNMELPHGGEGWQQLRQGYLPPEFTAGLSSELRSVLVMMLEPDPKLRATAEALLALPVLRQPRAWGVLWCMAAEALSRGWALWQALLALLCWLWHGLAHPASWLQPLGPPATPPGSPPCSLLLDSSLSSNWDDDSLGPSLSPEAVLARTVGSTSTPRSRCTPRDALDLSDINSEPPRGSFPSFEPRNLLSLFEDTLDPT
How it was run: (§2)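 KINOMEscan competition binding against a panel of 468 purified kinases/mutants, compound tested at 1 μM; readout is relative binding activity versus control.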

[16] = molecular target: Phosphatidylinositol 5-phosphate 4-kinase type-2 gamma (Homo sapiens) (UniProt Q8TBX8); assay: Binding affinity to wild-type human partial length PIP5K2C (M1 to A421 residues) expressed in mammalian expression system assessed as residual binding level at 1 uM by Kinomescan method relative to control; how it was run: as §2
[17] = molecular target: Proto-oncogene tyrosine-protein kinase ROS (Homo sapiens) (UniProt P08922); assay: Binding affinity to wild-type human partial length ROS1 (A1921 to N2240 residues) expressed in bacterial expression system assessed as residual binding level at 1 uM by Kinomescan method relative to control
[18] = molecular target: Tyrosine-protein kinase ABL2 (Homo sapiens) (UniProt P42684); assay: Binding affinity to wild-type human ABL2 (A248 to G542 residues) expressed in bacterial expression system assessed as residual binding level at 1 uM by Kinomescan method relative to control
How it was run: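 KINOMEscan competition binding against 468 purified kinases/mutants, test compound at 1 µM; residual binding relative to control.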

[19] = test system: NCI-H1703; assay: Antiproliferative activity against human NCI-H1703 cells after 72 hrs in presence of PDGF-AA by CellTiter-Glo or CCK-8 assay; type: functional; details: NCI-H1703, 72 h
How it was run: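 Cells in RPMI 1640 with 10% FBS at 37 °C, 5% CO2, seeded at 1–3 × 10^4 cells/mL with serial compound dilutions for 72 h. Viability read by CellTiter-Glo luminescence or CCK-8 absorbance (450/655 nm), normalized to DMSO control.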

## Cc1ccc(NC(=O)c2ccc(CN(CCN(C)C)C(=O)c3cccnc3)cc2)cc1Nc1nccc(-c2cccnc2)n1
[1]
  Activity: Dose-dependent effect
[2]
  Activity: 99%
[3]
  Activity: 97%
[4]
  Activity: 97%
[5]
  Activity: 100%
[6]
  Activity: 100%
[7]
  Activity: 100%
[8]
  Activity: 87%
[9]
  Activity: 88%
[10]
  Activity: 96%
[11]
  AUC(0-inf): 541 ng·h/mL
[12]
  Activity: 100%
[13]
  Activity: 81%
[14]
  Activity: 99%
[15]
  Activity: 84%
[16]
  Activity: 37%
[17]
  Activity: 99%
[18]
  Activity: 69%
[19]
  GI50: 2990 nM
